Results from ChEMBL document CHEMBL4038344, “Novel Diarylurea Based Allosteric Modulators of the Cannabinoid CB1 Receptor: Evaluation of Importance of 6-Pyrrolidinylpyridinyl Substitution” (J Med Chem, 2017).
The source made the active and inactive calls. The rule behind the calls is not given here.

Key:
Cannabinoid receptor 1 [1] = target: T1, Cannabinoid receptor 1 (Homo sapiens, UniProt P21554); experiment: Agonist activity at human CB1 receptor expressed in CHO cells co-expressing Galpha16 assessed as increase in calcium mobilization at 10 uM measured at 1 sec interval for 90 secs by calcium-5 dye based FLIPR assay relative to CP55,940; type: cell-based; settings: 0.025 h
Cannabinoid receptor 2 [2] = target: T2, Cannabinoid receptor 2 (Homo sapiens, UniProt P34972); experiment: Agonist activity at human CB2 receptor expressed in CHO cells co-expressing Galpha16 assessed as increase in calcium mobilization at 10 uM measured at 1 sec interval for 90 secs by calcium-5 dye based FLIPR assay relative to CP55,940; type: functional, cell-based
Method in brief: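 CB2 agonist screen in stable human CB2-CHO-RD-HGA16 cells. Cells were Calcium 5 dye-loaded for 45 min at 37 °C in HBSS/HEPES/probenecid buffer, pH 7.4, and pretreated with vehicle. FLIPR Tetra then added compound at a single concentration. Fluorescence (485/525 nm) was expressed as % of CP55,940 Emax.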

Cannabinoid receptor 2 [3] = target: T2, Cannabinoid receptor 2; experiment: Antagonist activity at human CB2 receptor expressed in CHO cells co-expressing Galpha16 assessed as inhibition of CP55,940-induced calcium mobilization at 10 uM preincubated for 15 mins followed by CP55,490 addition measured at 1 sec interval for 90 secs by calcium-5 dye based FLIPR assay relative to CP55,940; type: functional, cell-based
Cannabinoid receptor 2 [4] = target: T2, Cannabinoid receptor 2; experiment: Antagonist activity at human CB2 receptor expressed in CHO cells co-expressing Galpha16 assessed as inhibition of CP55,940-induced calcium mobilization preincubated for 15 mins followed by CP55,490 addition measured at 1 sec interval for 90 secs by calcium-5 dye based FLIPR assay; type: functional, cell-based
Cannabinoid receptor 1 [5] = target: T1, Cannabinoid receptor 1; experiment: PAM antagonist activity at human CB1 receptor expressed in CHO cells co-expressing Galpha16 assessed as inhibition of CP55,940-induced calcium mobilization up to 100 nM preincubated for 15 mins followed by CP55,490 addition measured at 1 sec interval for 90 secs by calcium-5 dye based FLIPR assay; type: functional, cell-based
Liver [6] = experiment: (§1) Half life in rat liver microsomes in presence of NADPH by LC-MS/MS analysis; type: ADME, microsome; settings: microsomes
Method in brief: (§2)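 Compound was incubated at 37 °C with rat liver microsomes (0.5 mg/mL protein) in 100 mM potassium phosphate, pH 7.4, with 1 mM NADPH. Samples were taken at 0, 5, 15, 30 and 45 min and quenched 1:1 with ice-cold stop solution containing labetalol. Half-life and clearance are mean ± SD of two independent experiments.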

Liver [7] = experiment: Clearance in rat liver microsomes in presence of NADPH by LC-MS/MS analysis; type: ADME, microsome; method in brief: as §2
Rattus norvegicus [8] = experiment: Reduction in cocaine-induced reinstatement of cocaine seeking behavior in Sprague-Dawley rat at 10 mg/kg pretreated for 10 mins followed by cocaine treatment on day following last extinction session; type: functional, organism-based
Method in brief: (§3)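 Adult male Sprague-Dawley rats (280-300 g) with jugular catheters self-administered cocaine (0.75 mg/kg/infusion, FR1 rising to FR5) in 2-hr daily sessions for 14 days, followed by extinction. On the day after the last extinction session, compound was given 10 min before a cocaine prime (10 mg/kg i.p.). Active lever presses were counted over the 2-hr reinstatement session.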

[9] = target: Cannabinoid receptor 1 (Mus musculus) (UniProt P47746); experiment: PAM antagonist activity at CB1 receptor in CD-1 mouse cerebellar membranes assessed as increase in [3H]CP55,940 binding after 90 mins relative to control; set-up: scale not given: the % may be the effect or the level left; settings: Cerebellum, Membrane
[10] = target: Cannabinoid receptor 1 (Mus musculus) (UniProt P47746); experiment: PAM antagonist activity at CB1 receptor in CD-1 mouse cerebellar membranes assessed as inhibition of CP55,940-induced [35S]GTPgammaS binding after 60 mins; settings: Cerebellum, Membrane
Cannabinoid receptor 1 [11] = target: Cannabinoid receptor 1 (Rattus norvegicus, UniProt P20272); experiment: Allosteric modulation of CB1 receptor in rat cerebellar membranes assessed as inhibition of CP55,940-induced [35S]GTPgammaS binding; type: functional, cell membranes, Cerebellum, Membrane
[12] = as §1; type: ADME, microsome; settings: liver microsomes; method in brief: as §2
Rattus norvegicus [13] = experiment: Reduction in cocaine-induced reinstatement of cocaine seeking behavior in Sprague-Dawley rat at 30 mg/kg pretreated for 10 mins followed by cocaine treatment on day following last extinction session; type: functional, organism-based; method in brief: as §3
Cannabinoid receptor 1 [14] = target: Cannabinoid receptor 1 (Mus musculus, UniProt P47746); experiment: Allosteric modulation of CB1 receptor in CD-1 mouse cerebellar membranes assessed as inhibition of CP55,940-induced [35S]GTPgammaS binding after 60 mins; type: functional, cell membranes, Cerebellum, Membrane
Method in brief: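 They were preincubated 10 min with adenosine deaminase (3 U/ml) in buffer containing 1 mg/ml BSA, then incubated 60 min at 30 °C with 30 µM GDP, 0.1 nM [35S]GTPγS, 100 nM CP55,940 and compound (0.1% DMSO). Nonspecific binding was measured with 30 µM GTPγS. Read-out was filtration.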

T1 sequence (P21554 whole entry): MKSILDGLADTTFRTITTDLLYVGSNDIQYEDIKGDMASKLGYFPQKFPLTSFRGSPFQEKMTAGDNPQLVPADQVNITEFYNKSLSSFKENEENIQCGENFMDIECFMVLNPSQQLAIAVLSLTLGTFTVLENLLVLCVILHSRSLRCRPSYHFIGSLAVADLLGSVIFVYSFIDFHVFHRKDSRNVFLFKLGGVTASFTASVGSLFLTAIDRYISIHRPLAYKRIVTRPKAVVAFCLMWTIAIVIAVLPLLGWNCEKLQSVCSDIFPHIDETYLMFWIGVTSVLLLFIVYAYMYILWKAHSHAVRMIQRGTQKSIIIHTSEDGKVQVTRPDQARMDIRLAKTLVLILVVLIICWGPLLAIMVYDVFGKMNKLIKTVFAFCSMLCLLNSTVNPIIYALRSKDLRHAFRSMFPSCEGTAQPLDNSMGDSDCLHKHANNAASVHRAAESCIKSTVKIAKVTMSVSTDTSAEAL
T2 sequence (P34972 whole entry): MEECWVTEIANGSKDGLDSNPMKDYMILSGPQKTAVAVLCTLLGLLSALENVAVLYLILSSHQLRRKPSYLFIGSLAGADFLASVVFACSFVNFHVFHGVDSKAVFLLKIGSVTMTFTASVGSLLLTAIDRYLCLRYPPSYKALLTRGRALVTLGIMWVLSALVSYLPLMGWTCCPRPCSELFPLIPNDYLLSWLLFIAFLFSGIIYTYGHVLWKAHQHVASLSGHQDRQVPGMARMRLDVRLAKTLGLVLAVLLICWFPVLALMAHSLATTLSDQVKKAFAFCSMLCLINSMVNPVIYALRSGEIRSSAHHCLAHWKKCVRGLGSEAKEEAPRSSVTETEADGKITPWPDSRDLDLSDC
Cannabinoid receptor 1 (Mus musculus), sequence (P47746 whole entry, looked up): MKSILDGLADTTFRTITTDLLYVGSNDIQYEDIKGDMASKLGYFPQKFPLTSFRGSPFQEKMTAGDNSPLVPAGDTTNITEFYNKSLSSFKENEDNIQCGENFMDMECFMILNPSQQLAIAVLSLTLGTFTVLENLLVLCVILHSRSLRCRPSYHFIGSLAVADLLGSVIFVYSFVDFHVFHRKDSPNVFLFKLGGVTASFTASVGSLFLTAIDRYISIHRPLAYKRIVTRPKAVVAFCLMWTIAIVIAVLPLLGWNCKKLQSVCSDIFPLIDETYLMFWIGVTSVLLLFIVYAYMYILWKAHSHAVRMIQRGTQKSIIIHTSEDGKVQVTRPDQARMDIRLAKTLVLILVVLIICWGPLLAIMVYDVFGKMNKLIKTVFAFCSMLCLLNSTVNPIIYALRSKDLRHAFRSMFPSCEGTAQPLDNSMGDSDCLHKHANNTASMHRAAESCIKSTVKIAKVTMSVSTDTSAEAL
Cannabinoid receptor 1 (Mus musculus, UniProt P47746), sequence (P47746 whole entry): as the sequence (P47746 whole entry, looked up) above
Cannabinoid receptor 1 (Rattus norvegicus, UniProt P20272), sequence (P20272 whole entry): as the sequence (P47746 whole entry, looked up) above, with D95E counted along it

| Compound | Emax at 10 µM (Cannabinoid receptor 1 [1]) [%] | Emax (Cannabinoid receptor 2 [2]) [%] | Imax (Cannabinoid receptor 2 [3]) [%] | further results |
| --- | --- | --- | --- | --- |
| O=C(Nc1ccc(Cl)cc1)Nc1cccc(-c2cccnc2)c1 | 34 | < 10 | < 50 |  |
| O=C(Nc1ccc(Cl)cc1)Nc1cccc(-c2cnc3ccccc3c2)c1 | 3 | < 10 |  | IC50 (Cannabinoid receptor 2 [4]): 4.1 µM |
| O=C(Nc1ccc(Cl)cc1)Nc1cccc(-c2ccc3c(c2)Cc2ccccc2-3)c1 | 0 | < 10 | < 50 |  |
| O=C(Nc1ccc(Cl)cc1)Nc1cccc(-c2ccc(Cl)cc2)c1 | 21 | < 10 | < 50 |  |
| O=C(Nc1ccc(Cl)cc1)Nc1cccc(-c2ccc(F)cc2)c1 | 9 | < 10 |  | IC50 (Cannabinoid receptor 2 [4]): > 10 µM; inhibition (Cannabinoid receptor 1 [5]): Active; t1/2 (Liver [6]): > 300 min; CLH (Liver [7]): < 4.6 µL/min/mg; Activity (Rattus norvegicus [8]): Active; Activity [9]: 215%; inhibition [10]: Dose-dependent effect |
| COc1cccc(-c2cccc(NC(=O)Nc3ccc(Cl)cc3)c2)n1 | 2 | < 10 | < 50 |  |
| O=C(Nc1ccc(Cl)cc1)Nc1cccc(-c2ccc3occc3c2)c1 | 1 | < 10 | < 50 |  |
| O=C(Nc1ccc(Cl)cc1)Nc1cccc(-c2cc(Cl)cc(Cl)c2)c1 | 16 | < 10 | < 50 |  |
| O=C(Nc1ccc(Cl)cc1)Nc1cccc(-c2ccc(C(=O)c3ccccc3)cc2)c1 | 13 | < 10 | < 50 |  |
| Cc1ccccc1-c1cccc(NC(=O)Nc2ccc(Cl)cc2)c1 | 6 | < 10 |  | IC50 (Cannabinoid receptor 2 [4]): > 10 µM |
| O=C(Nc1ccc(Cl)cc1)Nc1cccc(-c2ccccc2)c1 | 5 | < 10 | < 50 |  |
| CC(C)Oc1cccc(-c2cccc(NC(=O)Nc3ccc(Cl)cc3)c2)c1 |  | < 10 | < 50 |  |
| O=C(Nc1ccc(Cl)cc1)Nc1cccc(-c2ccccn2)c1 | 9 | < 10 | < 50 |  |
| O=C(Nc1ccc(Cl)cc1)Nc1cccc(-c2ccc3c(c2)OCO3)c1 | 10 | < 10 | < 50 |  |
| O=C(Nc1ccc(Cl)cc1)Nc1cccc(-c2cccc(N3CCCC3)n2)c1 | 28 | < 10 |  | IC50 (Cannabinoid receptor 2 [4]): > 10 µM; IC50 (Cannabinoid receptor 1 [11]): 0.042 to 0.074 µM; half-life [12]: 13 to 13.4 min; CLH (Liver [7]): 113.7 µL/min/mg; Activity (Rattus norvegicus [13]): Active |
| O=C(Nc1ccc(Cl)cc1)Nc1cccc(-c2ccc3ccccc3c2)c1 | 7 | < 10 | < 50 |  |

| Compound | Emax at 10 µM (Cannabinoid receptor 1 [1]) [%] | Emax (Cannabinoid receptor 2 [2]) [%] | Imax (Cannabinoid receptor 2 [3]) [%] | further results |
| --- | --- | --- | --- | --- |
| Cc1cccc(-c2cccc(NC(=O)Nc3ccc(Cl)cc3)c2)c1 |  | < 10 | < 50 |  |
| O=C(Nc1ccc(Cl)cc1)Nc1cccc(-c2ccc(F)cc2F)c1 | 9 | < 10 | < 50 |  |
| Cc1ccnc(-c2cccc(NC(=O)Nc3ccc(Cl)cc3)c2)c1 | 3 | < 10 | < 50 |  |
| O=C(Nc1ccc(Cl)cc1)Nc1cccc(-c2ccc(Cl)c(Cl)c2)c1 | 20 | < 10 |  | IC50 (Cannabinoid receptor 2 [4]): > 10 µM |
| O=C(Nc1ccc(Cl)cc1)Nc1cccc(-c2ccncc2)c1 | 15 | < 10 | < 50 | t1/2 (Liver [6]): 41.9 min; CLH (Liver [7]): 33.1 µL/min/mg |
| O=C(Nc1ccc(Cl)cc1)Nc1cccc(-c2ccc3ccccc3n2)c1 | 5 | < 10 | < 50 |  |
| O=C(Nc1ccc(Cl)cc1)Nc1cccc(-c2c(Cl)cccc2Cl)c1 | 17 | < 10 | < 50 |  |
| COc1cccc(-c2cccc(NC(=O)Nc3ccc(Cl)cc3)c2)c1 | 13 | < 10 | < 50 |  |
| CC(C)(C)c1ccc(-c2cccc(NC(=O)Nc3ccc(Cl)cc3)c2)cc1 | 4 | < 10 | < 50 |  |
| O=C(Nc1ccc(Cl)cc1)Nc1cccc(-c2cncnc2)c1 | 9 | < 10 |  | IC50 (Cannabinoid receptor 2 [4]): 3.4 µM |
| O=C(Nc1ccc(Cl)cc1)Nc1cccc(-c2cccc([N+](=O)[O-])c2)c1 | 17 | < 10 |  | IC50 (Cannabinoid receptor 2 [4]): > 10 µM |
| CC(C)(C)c1cc(-c2cccc(NC(=O)Nc3ccc(Cl)cc3)c2)cc(C(C)(C)C)c1 | 10 | < 10 | < 50 |  |
| O=C(Nc1ccc(Cl)cc1)Nc1cccc(-c2cccc(O)c2)c1 | 10 | < 10 | < 50 |  |
| COc1cc(-c2cccc(NC(=O)Nc3ccc(Cl)cc3)c2)ccn1 | 23 | < 10 | < 50 |  |
| O=C(Nc1ccc(Cl)cc1)Nc1cccc(-c2cccc(-c3ccccc3)c2)c1 | 1 | < 10 | < 50 |  |
| O=C(Nc1ccc(Cl)cc1)Nc1cccc(-c2ccc(-c3ccccc3)cc2)c1 | 0 | < 10 | < 50 | IC50 (Cannabinoid receptor 1 [14]): > 10 µM |
